MEKK2 mut-MEK5 – signal of MEK5 binding to mutant human MEKK2 PB1 domain | bead flow cytometry, Alexa488-MEK5 binding to MEKK2 mutant | percent response, % at 10 µM | hit rate 0.35% among 290,000; in the data active means percent response above about 24%, passing the limit was not always enough
MEKK2wt PB1 HTS – raises or lowers MEK5 binding to wildtype human MEKK2 PB1 domain | binding response (% of control), % at 10 µM | hit rate 1.1% among 290,000 | Q9Y2U5 | AID 1531 | bead flow cytometry, Alexa488-MEK5 binding to MEKK2 WT; actives lie on both sides; in the data active means binding response below about 67% or above about 130%
GSK3beta inhib – inhibitors of human GSK3beta kinase; hit rate 0.038% among 300,000; activity score (negative = inhibition), % at 10 µM; GST-GSK3beta kinase, ADP-Glo luminescence, 60 min; stronger effect = lower value;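 active means more than half of replicate wells score below -50%, meaning over 50% inhibition versus plate controls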
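Test system: GST-tagged human GSK3beta kinase, cell-free; evaluation: activity score scaled between in-plate DMSO and GW8510 controls; measured by: ADP-Glo luminescence; incubation: 60 min reaction, RT; benchmarks: DMSO and 20 µM GW8510; reagent: peptide substrate plus 25 µM ATP (final); medium: Tris/MgCl2 kinase buffer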
GSK3 alpha inh – blocks human GSK-3 alpha kinase. ADP-Glo luminescence, 60 min. inhibition, % at 10 µM. P49840. hit rate 0.1% among 320,000;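 active means more than half of replicates show inhibition above 20%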;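 further: GST-tagged GSK-3 alpha with peptide substrate and 25 µM ATP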
MEKK3 PB1 HTS – modulators (inhibitors or enhancers) of MEK5 binding to human MEKK3 PB1 domain. Q99759. bead-based flow cytometry, Alexa488-MEK5 binding to MEKK3; actives lie on both sides; 0 = blocked by unlabeled MEK5, 100 = vehicle. binding response (% of control), % at 10 µM. hit rate 1.4% among 290,000;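 active means binding response more than 3 SD above or below the average of its plate-row segment, actives on both sides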;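 further: Alexa488 bead fluorescence after subtracting the streptavidin-only scavenger bead signal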
Target sequence (Q99759 whole entry, looked up, the tested form may be a part): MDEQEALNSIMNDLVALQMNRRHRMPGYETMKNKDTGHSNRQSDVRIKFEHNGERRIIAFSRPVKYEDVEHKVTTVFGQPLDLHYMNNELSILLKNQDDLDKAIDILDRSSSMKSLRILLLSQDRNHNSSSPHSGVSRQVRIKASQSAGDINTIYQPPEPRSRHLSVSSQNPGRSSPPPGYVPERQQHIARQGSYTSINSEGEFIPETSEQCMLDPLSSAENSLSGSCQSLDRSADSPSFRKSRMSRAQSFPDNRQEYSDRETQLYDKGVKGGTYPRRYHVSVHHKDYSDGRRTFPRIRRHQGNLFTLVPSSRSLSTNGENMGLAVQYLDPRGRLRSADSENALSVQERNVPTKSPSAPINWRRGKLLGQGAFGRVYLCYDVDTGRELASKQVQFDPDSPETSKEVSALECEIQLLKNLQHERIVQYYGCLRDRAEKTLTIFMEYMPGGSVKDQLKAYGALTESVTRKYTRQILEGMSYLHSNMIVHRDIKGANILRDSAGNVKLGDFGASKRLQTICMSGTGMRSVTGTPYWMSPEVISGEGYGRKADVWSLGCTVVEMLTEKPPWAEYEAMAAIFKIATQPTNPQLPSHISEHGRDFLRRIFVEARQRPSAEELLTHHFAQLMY
STK33 kinase inh – inhibitors of human STK33 kinase; Q9BYT3; purified STK33, MBP phosphorylation, ADP-Glo luminescence; inhibition, % at 10 µM; hit rate 0.073% among 320,000;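 active means inhibition at or above 25%, using the most active replicate where run in duplicate; inactive means inhibition below 25%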
MEKK2wt confirm – raises or lowers MEK5 binding to wildtype human MEKK2, retest | shares compounds with MEKK3 PB1 HTS | bead flow cytometry, Alexa488-MEK5 binding to MEKK2 WT; actives lie on both sides | binding response (% of control), % at 10 µM | hit rate 2.4% among 5,900 | AID 1892; in the data active means binding response below about 16% or above about 210%; inactive means in between
MEKK2mut confirm – signal of MEK5 binding to mutant human MEKK2, retest | shares compounds with MEKK3 PB1 HTS | bead flow cytometry, Alexa488-MEK5 binding to MEKK2 mutant | percent response, % at 10 µM | hit rate 2% among 5,900 | AID 1893; in the data active means percent response mostly above about 71%, no sharp cut-off; inactive means mostly below about 38%;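 further: higher means compound restores mutant binding toward wildtype level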
MEKK3-MEK5 inh – confirmation of inhibitors of MEK5 binding to human MEKK3. binding response (% of control), % at 10 µM. hit rate 1.8% among 5,900. shares compounds with MEKK3 PB1 HTS. bead flow cytometry, Alexa488-MEK5 binding to MEKK3; stronger effect = lower value. AID 1894;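 active means binding response below 72% of control, or above a set upper limit, though filed actives all read lower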
Each line names hits and unclear results; the compound was inactive in the other large screens (follow-up assays come after a bar, where shown); [ ] = dose if it differs, or a comment. Shown are actives, neighbours in structure and some others; about 2.1% of the full set was active somewhere.

CCC1=C(OC(=O)N(CC)CC)N2C(=O)OC(=NCCc3c[nH]c4ccccc34)[C@]2(Cc2ccccc2)[C@H]2C1=CC[C@H]1C(=O)N(CC)C(=O)[C@H]12	none
CS(=O)(=O)N(CC(=O)Nc1cccc([N+](=O)[O-])c1)c1cccc(F)c1	none
Cc1cc(Br)cc(Cl)c1OC(=O)c1cnccn1	none
Cn1cnnc1-c1cccc(NC(=O)c2cc(F)c(F)cc2Cl)c1	MEKK3 PB1 HTS 135.0 | MEKK2wt confirm inactive | MEKK2mut confirm inactive | MEKK3-MEK5 inh inactive
CC(C)C(=O)N1N=C(c2ccc(NS(C)(=O)=O)cc2)CC1c1cccs1 (stereo not given)	none
COc1ccccc1CCNC(=O)CSc1nnc2ccc(-c3ccncc3)nn12	MEKK3 PB1 HTS 133.0 | MEKK2wt confirm inactive | MEKK2mut confirm inactive | MEKK3-MEK5 inh inactive
COC(=O)CSc1ncnc2c1sc1nc3c(cc12)COC(C)(C)C3	none
CCCCNC(=O)CCn1c(=O)c2cccn2c2ccc(F)cc21	none
Cc1onc(-c2c(F)cccc2Cl)c1C(=O)OCC(=O)c1c[nH]c2ccccc12	none
CC(C)(C)c1ccc(-c2c(C#N)c(N)nc3c2CCCC3)s1	none
CN1C(=O)C(CC(=O)N2CCN(C(c3ccccc3)c3ccccc3)CC2)N(C)C1=O (stereo not given)	MEKK2wt PB1 HTS 1.0[inhibitor], MEKK3 PB1 HTS 1.0[inhibitor] | MEKK2wt confirm inactive | MEKK2mut confirm inactive | MEKK3-MEK5 inh inactive
CC1=NNC(=O)C1CC(=O)N/N=C(\C)c1cccs1 (stereo not given)	none
CC(=O)c1cccc(NC(=O)CCn2c(=S)oc3ccccc32)c1	none
COc1ccccc1Nc1nc(NCc2ccco2)c2ccccc2n1	MEKK2wt PB1 HTS 177 | MEKK2wt confirm inactive | MEKK2mut confirm inactive | MEKK3-MEK5 inh inactive
Cc1ccsc1-c1nc(CN2CCN(C)C(=O)[C@@H]2C)c(C)o1	none
COc1ccc(-c2nsc3c(SCc4ccccc4)ncnc23)cc1	MEKK3 PB1 HTS 144.0 | MEKK2wt confirm inactive | MEKK2mut confirm inactive | MEKK3-MEK5 inh inactive
C=CCNC(=O)c1cc2cccc(OC)c2oc1=O	MEKK3 PB1 HTS 128.0 | MEKK2wt confirm inactive | MEKK2mut confirm inactive | MEKK3-MEK5 inh inactive
Cc1ccc(S(=O)(=O)N2CCOCC2)cc1NC(=O)CN1CCC(Cc2ccccc2)CC1	none
O=C(NCCCO)c1cc2c(cn1)[nH]c1ccccc12	none
COC1CCN(Cc2cn(Cc3ccccc3)nc2-c2cc3ccccc3o2)CC1	MEKK2wt PB1 HTS 140 | MEKK2wt confirm inactive | MEKK2mut confirm inactive | MEKK3-MEK5 inh inactive
Oc1ccccc1-c1nc(NCc2ccco2)c2ccccc2n1	none
CC(CCc1ccccc1)NC(=O)CN1CCN(c2ccc(O)cc2)CC1 (stereo not given)	none
CCN1CCN(c2cc(C(C)(C)C)nc3c(-c4ccccc4)c(C)nn23)CC1	MEKK2wt PB1 HTS 147.0 | MEKK2wt confirm inactive | MEKK2mut confirm inactive | MEKK3-MEK5 inh inactive
COc1cnc(-c2ccccc2)nc1Oc1ccc(Cl)cc1C	none
CN(C)S(=O)(=O)c1cccc(NC(=O)CSc2nc3ccccc3n2-c2ccccc2)c1	MEKK3 PB1 HTS 153 | MEKK2wt confirm inactive | MEKK2mut confirm inactive | MEKK3-MEK5 inh inactive
COc1cccc(CNC(=O)CCC2CCCN(C(=O)c3ccccc3N(C)C)C2)c1 (stereo not given)	none
Cn1cc(C(=O)c2ccccc2C(=O)O)cc1C(=O)C(Cl)(Cl)Cl	none
Cn1c(=O)c2c(nc3n2CC(O)CN3c2ccccc2)n(C)c1=O (stereo not given)	none (no result: MEKK2 mut-MEK5, MEKK2wt PB1 HTS, MEKK3 PB1 HTS)
CCN(CC)CCNC(=O)c1cc(-c2cccnc2)nc2ccc(S(=O)(=O)N3CCC(C)CC3)cc12	none
Cc1nc(SCC(O)CO)c([N+](=O)[O-])[nH]1 (stereo not given)	MEKK2wt PB1 HTS 138 | MEKK2wt confirm inactive | MEKK2mut confirm inactive | MEKK3-MEK5 inh inactive
S=C(NCC1CCCO1)NC12CC3CC(CC(C3)C1)C2 (stereo not given)	MEKK2wt PB1 HTS 6.0[inhibitor], MEKK3 PB1 HTS 4.0[inhibitor] | MEKK2wt confirm inactive | MEKK2mut confirm inactive | MEKK3-MEK5 inh inactive

Screening data as filed in PubChem.
